Results on 4 compounds are retold here after ChEMBL document CHEMBL1147666, “Fluorinated amphiphilic amino acid derivatives as antioxidant carriers: a new class of protective agents” (J Med Chem, 2006).

For assay [1], the system named is Rotifers. The assay is described as follows: Viability of rotifers against hydrogen peroxide toxicity at 10 uM. To be noted: Rotifera; read-out: Activity. The format is organism-based. The method in brief: (§1)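 Whole rotifers of defined, uniform age from one stock culture; standardized viability assay. Animals exposed 24 h to oxidotoxin (hydrogen peroxide or doxorubicin) at 200 µM together with antioxidant at 10 µM. Vehicle-only controls run in parallel. Read-out is % viable organisms, mean ± SEM, N = 10; ANOVA with Bonferroni t-test vs vehicle.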

The subject of assay [2] is Radical scavenging activity. Briefly: Hydroxyl radical scavenging activity by ABTS competition assay per 30 mins at 1 umol/mL. The format is functional. The method in brief: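 Fenton-initiated ABTS cation radical formation in distilled water adjusted to pH 5.0. Mix: ABTS 1 mM and FeSO4 0.5 mM (stock), test compound 1 mM in DMSO, 10% final DMSO in vehicle controls. Started by adding H2O2 10 mM (stock). Read at 420 nm every minute for 30 min. Output is quenched ABTS•+ in nmol/30 min, mean ± SEM, N = 10.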

Assay [3] deals with Rotifers. Briefly: Viability of rotifers against doxorubicin toxicity at 10 uM. The class given is organism-based. To be noted: Rotifera; read-out: Activity. Put shortly: as §1
Assay [4] concerns Mixed cortical cells. The assay is described as follows: Inhibition of doxorubicin-induced death of mixed cortical cells of E15 Sprague-Dawley rat embryo at 10 uM. The format is functional. To be noted: Mixed cortical cell. The method in brief: (§2)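 Primary mixed cortical cultures from E15 Sprague-Dawley rat embryos, exposed 24 h to oxidotoxin (hydrogen peroxide, peroxynitrite or doxorubicin, 200 µM) plus antioxidant at 10 µM. Cell death measured by trypan blue absorbance at 590 nm. Reported as % inhibition of trypan blue absorbance versus vehicle, mean ± SEM, N = 10.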

The test system of assay [5] is Mixed cortical cells. Briefly: Inhibition of peroxynitrite-induced death of mixed cortical cells of E15 Sprague-Dawley rat embryo at 10 uM. The class given is functional. To be noted: Mixed cortical cell. The method in brief:
as §2

The subject of assay [6] is Mixed cortical cells. Briefly: Inhibition of hydrogen peroxide-induced death of mixed cortical cells of E15 Sprague-Dawley rat embryo at 10 uM. To be noted: Mixed cortical cell. The format is functional. Put shortly: as §2
Assay [7] concerns Radical scavenging activity. The assay is described as follows: Radical reducing potency by ABTS cation radical reduction assay per 30 mins at […]. The format is functional. The method in brief:
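ABTS cation radical reduction assay (modified Re et al.). Assay ABTS•+ 105 µM, test compound 0.5 mM final. Started by adding the test agent. Read every minute at 420 nm for 30 min. DMSO vehicle controls at 2.5% final. Output is reduced ABTS•+ in nmol/30 min, mean ± SEM, N = 10.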

Turning to `Cc1c(C)c2c(c(C)c1O)CCC(C)(C(=O)O)O2` (configuration not stated) [TROLOX], the survival at 10 µM in the assay with Rotifers [1] was determined as 13%; in the assay with Rotifers [3], 13.1%. Besides, the Activity in assay [2] was 87.3 nM; in assay [7], 93.4 nM. The inhibition at 10 µM with Mixed cortical cells [4] was 15.5%; in the assay on Mixed cortical cells [5] it was 16.8%; in the assay with Mixed cortical cells [6] it was 22.2%.
For `CC(C)(C)/[N+]([O-])=C/c1ccccc1`, the survival at 10 µM with Rotifers [1] came out at 25.6%; with Rotifers [3] it was 18.7%. Further, the Activity in assay [2] is 18.2 nM; in assay [7], 7.8 nM. In addition, the inhibition at 10 µM turned out to be 24.2% with Mixed cortical cells [4], 20.6% in the assay on Mixed cortical cells [5] and 25% with Mixed cortical cells [6].
For the compound `O=C(O)CCc1c[nH]c2ccccc12`, the survival at 10 µM in the assay with Rotifers [1] is 67.9%; in the assay on Rotifers [3] it was 53.8%. Further, the Activity in assay [2] is 95.7 nM; in assay [7], 96.5 nM. The inhibition at 10 µM in the assay with Mixed cortical cells [4] is 76.1%; in the assay on Mixed cortical cells [5], 83.8%; in the assay on Mixed cortical cells [6], 87.7%.
Consider `O=C(O)CCCCC1CCSS1` (stereo not drawn) [LIPOIC ACID, ALPHA], for which the survival at 10 µM turned out to be 14.1% in the assay on Rotifers [1] and 13.3% in the assay on Rotifers [3]. For the same compound, the inhibition at 10 µM in the assay with Mixed cortical cells [4] turned out to be 14.8%; with Mixed cortical cells [5], 13.1%; in the assay on Mixed cortical cells [6], 15.1%. The same compound showed an Activity in assay [7] of 44.1 nM.

The inhibition is the change of the read-out against control, counted positive when it falls. Read a high inhibition as strong suppression.
